# Laboratory results as given in ChEMBL document CHEMBL1255347, “Multiclonal outbreak of Klebsiella pneumoniae producing extended-spectrum beta-lactamase CTX-M-2 and novel variant CTX-M-59 in a neonatal intensive care unit in Brazil” (2008).
# Legend:
# [1] = system: Klebsiella pneumoniae; assay: Antimicrobial activity against CTX-M-2 and TEM-1 producing Klebsiella pneumoniae transconjugants/transformants with PFGE pulsotype F by Etest in presence of clavulanic acid; type: functional
# Procedure, shortened: (§1)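 The recipient was E. coli XL1-Blue Rifr NAr. Plasmids moved by broth mating, with transconjugants selected on LB agar containing ampicillin, rifampin and nalidixic acid, each at 50 μg/ml. Where mating failed, alkaline-lysis plasmid extracts were electroporated and selected on ampicillin 50 μg/ml. β-lactam MICs were read by Etest, with and without clavulanic acid.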
# [2] = system: Klebsiella pneumoniae; assay: Antimicrobial activity against CTX-M-2 producing Klebsiella pneumoniae with PFGE pulsotype A by Etest; type: functional
# Procedure, shortened: (§2)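 Clinical K. pneumoniae isolates from a neonatal ICU outbreak near São Paulo were typed by XbaI PFGE using Tenover criteria. Cultures were grown in LB broth at 37°C. Etest MICs followed the manufacturer's instructions, with cefotaxime and ceftazidime each tested with and without clavulanic acid.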
# [3] = system: Klebsiella pneumoniae; assay: Antimicrobial activity against CTX-M-2 producing Klebsiella pneumoniae with PFGE pulsotype A by Etest in presence of clavulanic acid; type: functional; procedure, shortened: as §2
# [4] = system: Klebsiella pneumoniae; assay: Antimicrobial activity against CTX-M-59 producing Klebsiella pneumoniae with PFGE pulsotype G by Etest in presence of clavulanic acid; type: functional
# Procedure, shortened: (§3)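 MICs were determined by Etest strips following the manufacturer's instructions, using cefotaxime and ceftazidime each combined with clavulanic acid. The test strains were clinical NICU outbreak isolates confirmed as ESBL producers by disk diffusion. Pulsotypes were assigned by XbaI PFGE using Tenover relatedness criteria. Cultures were routinely grown in LB broth at 37°C.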
# [5] = system: Klebsiella pneumoniae; assay: Antimicrobial activity against CTX-M-59 and TEM-1 producing Klebsiella pneumoniae transconjugants/transformants with PFGE pulsotype G by Etest in presence of clavulanic acid; type: functional; procedure, shortened: as §1
# [6] = system: Klebsiella pneumoniae; assay: Antimicrobial activity against CTX-M-59 and TEM-1 producing Klebsiella pneumoniae transconjugants/transformants with PFGE pulsotype E by Etest; type: functional; procedure, shortened: as §1
# [7] = system: Klebsiella pneumoniae; assay: Antimicrobial activity against CTX-M-2 producing Klebsiella pneumoniae with PFGE pulsotype I by Etest in presence of clavulanic acid; type: functional; procedure, shortened: as §2
# [8] = system: Klebsiella pneumoniae; assay: Antimicrobial activity against SHV-5 producing Klebsiella pneumoniae with PFGE pulsotype D by Etest in presence of clavulanic acid; type: functional
# [9] = system: Klebsiella pneumoniae; assay: Antimicrobial activity against CTX-M-2 and TEM-1 producing Klebsiella pneumoniae transconjugants/transformants with PFGE pulsotype H by Etest in presence of clavulanic acid; type: functional
# [10] = system: Klebsiella pneumoniae; assay: Antimicrobial activity against CTX-M-2 producing Klebsiella pneumoniae with PFGE pulsotype F by Etest in presence of clavulanic acid; type: functional; procedure, shortened: as §2
# [11] = system: Klebsiella pneumoniae; assay: Antimicrobial activity against CTX-M-2 and TEM-1 producing Klebsiella pneumoniae transconjugants/transformants with PFGE pulsotype J by Etest; type: functional; procedure, shortened: as §1
# [12] = system: Klebsiella pneumoniae; assay: Antimicrobial activity against CTX-M-2 and TEM-1 producing Klebsiella pneumoniae transconjugants/transformants with PFGE pulsotype I by Etest in presence of clavulanic acid; type: functional; procedure, shortened: as §1
# [13] = system: Klebsiella pneumoniae; assay: Antimicrobial activity against CTX-M-2 producing Klebsiella pneumoniae with PFGE pulsotype J by Etest; type: functional
# [14] = system: Klebsiella pneumoniae; assay: Antimicrobial activity against SHV-5 producing Klebsiella pneumoniae transconjugants/transformants with PFGE pulsotype D by Etest; type: functional; procedure, shortened: as §1
# [15] = system: Klebsiella pneumoniae; assay: Antimicrobial activity against CTX-M-2 and TEM-1 producing Klebsiella pneumoniae transconjugants/transformants with PFGE pulsotype B by Etest in presence of clavulanic acid; type: functional; procedure, shortened: as §1
# [16] = system: Klebsiella pneumoniae; assay: Antimicrobial activity against CTX-M-59 producing Klebsiella pneumoniae with PFGE pulsotype E by Etest in presence of clavulanic acid; type: functional; procedure, shortened: as §3
# [17] = system: Klebsiella pneumoniae; assay: Antimicrobial activity against SHV-5 producing Klebsiella pneumoniae with PFGE pulsotype D by Etest; type: functional; procedure, shortened: as §2
# [18] = system: Klebsiella pneumoniae; assay: Antimicrobial activity against CTX-M-2 producing Klebsiella pneumoniae with PFGE pulsotype H by Etest; type: functional; procedure, shortened: as §2
# [19] = system: Klebsiella pneumoniae; assay: Antimicrobial activity against CTX-M-59 producing Klebsiella pneumoniae with PFGE pulsotype E by Etest; type: functional
# [20] = system: Klebsiella pneumoniae; assay: Antimicrobial activity against CTX-M-59 and TEM-1 producing Klebsiella pneumoniae transconjugants/transformants with PFGE pulsotype E by Etest in presence of clavulanic acid; type: functional; procedure, shortened: as §1
# [21] = system: Klebsiella pneumoniae; assay: Antimicrobial activity against CTX-M-2 and TEM-1 producing Klebsiella pneumoniae transconjugants/transformants with PFGE pulsotype B by Etest; type: functional; procedure, shortened: as §1
# [22] = system: Escherichia coli; assay: Antimicrobial activity against Escherichia coli str. K-12 substr. DH10B harboring plasmid CTX-M-2 in presence of clavulanic acid; type: functional; conditions: K-12 DH10B
# Procedure, shortened: (§4)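 blaCTX-M PCR products were cut with XbaI/BamHI and cloned into pBC-SK(−), then electroporated into E. coli DH10B. Transformants were selected on LB agar with ampicillin 50 μg/ml and chloramphenicol 30 μg/ml, and sequences were confirmed. These clones were used for β-lactam MICs, with and without clavulanic acid.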
# [23] = system: Klebsiella pneumoniae; assay: Antimicrobial activity against CTX-M-59 producing Klebsiella pneumoniae with PFGE pulsotype G by Etest; type: functional; procedure, shortened: as §2
# [24] = system: Klebsiella pneumoniae; assay: Antimicrobial activity against CTX-M-2 and TEM-1 producing Klebsiella pneumoniae transconjugants/transformants with PFGE pulsotype J by Etest in presence of clavulanic acid; type: functional; procedure, shortened: as §1
# [25] = system: Klebsiella pneumoniae; assay: Antimicrobial activity against CTX-M-2 producing Klebsiella pneumoniae with PFGE pulsotype B by Etest in presence of clavulanic acid; type: functional; procedure, shortened: as §2
# [26] = system: Escherichia coli; assay: Antimicrobial activity against Escherichia coli str. K-12 substr. DH10B harboring plasmid CTX-M-2; type: functional; conditions: K-12 DH10B; procedure, shortened: as §4
# [27] = system: Klebsiella pneumoniae; assay: Antimicrobial activity against CTX-M-2 producing Klebsiella pneumoniae with PFGE pulsotype I by Etest; type: functional
# [28] = system: Klebsiella pneumoniae; assay: Antimicrobial activity against CTX-M-59 producing Klebsiella pneumoniae with PFGE pulsotype C by Etest; type: functional
# [29] = system: Klebsiella pneumoniae; assay: Antimicrobial activity against CTX-M-59 and TEM-1 producing Klebsiella pneumoniae transconjugants/transformants with PFGE pulsotype G by Etest; type: functional; procedure, shortened: as §1
# [30] = system: Klebsiella pneumoniae; assay: Antimicrobial activity against CTX-M-2 producing Klebsiella pneumoniae with PFGE pulsotype J by Etest in presence of clavulanic acid; type: functional; procedure, shortened: as §2
# [31] = system: Klebsiella pneumoniae; assay: Antimicrobial activity against CTX-M-2 producing Klebsiella pneumoniae with PFGE pulsotype B by Etest; type: functional; procedure, shortened: as §2
# [32] = system: Escherichia coli; assay: Antimicrobial activity against CTX-M-2 and TEM-1 producing Escherichia coli transconjugants/transformants with PFGE pulsotype A by Etest in presence of clavulanic acid
# [33] = system: Escherichia coli; assay: Antimicrobial activity against Escherichia coli str. K-12 substr. DH10B harboring plasmid CTX-M-59; type: functional; conditions: K-12 DH10B; procedure, shortened: as §4
# [34] = system: Klebsiella pneumoniae; assay: Antimicrobial activity against CTX-M-2 and TEM-1 producing Klebsiella pneumoniae transconjugants/transformants with PFGE pulsotype I by Etest; type: functional; procedure, shortened: as §1
# [35] = system: Escherichia coli; assay: Antimicrobial activity against Escherichia coli str. K-12 substr. DH10B harboring plasmid CTX-M-59 in presence of clavulanic acid; type: functional; conditions: K-12 DH10B; procedure, shortened: as §4
# [36] = system: Klebsiella pneumoniae; assay: Antimicrobial activity against CTX-M-59 producing Klebsiella pneumoniae with PFGE pulsotype C by Etest in presence of clavulanic acid; type: functional; procedure, shortened: as §2
# [37] = system: Klebsiella pneumoniae; assay: Antimicrobial activity against CTX-M-59 and TEM-1 producing Klebsiella pneumoniae transconjugants/transformants with PFGE pulsotype C by Etest in presence of clavulanic acid; type: functional; procedure, shortened: as §1
# [38] = system: Klebsiella pneumoniae; assay: Antimicrobial activity against CTX-M-2 and TEM-1 producing Klebsiella pneumoniae transconjugants/transformants with PFGE pulsotype A by Etest; type: functional; procedure, shortened: as §1
# [39] = system: Klebsiella pneumoniae; assay: Antimicrobial activity against CTX-M-2 producing Klebsiella pneumoniae with PFGE pulsotype H by Etest in presence of clavulanic acid; type: functional
# Procedure, shortened: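 Etest strips used per manufacturer's instructions to read MICs of cefotaxime and ceftazidime, each with clavulanic acid, on clinical NICU K. pneumoniae outbreak isolates. Isolates were typed by XbaI PFGE using Tenover criteria and routinely grown in LB broth at 37°C.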
# [40] = system: Klebsiella pneumoniae; assay: Antimicrobial activity against CTX-M-59 and TEM-1 producing Klebsiella pneumoniae transconjugants/transformants with PFGE pulsotype C by Etest; type: functional; procedure, shortened: as §1
# [41] = system: Klebsiella pneumoniae; assay: Antimicrobial activity against CTX-M-2 producing Klebsiella pneumoniae with PFGE pulsotype F by Etest; type: functional
# [42] = system: Klebsiella pneumoniae; assay: Antimicrobial activity against CTX-M-2 and TEM-1 producing Klebsiella pneumoniae transconjugants/transformants with PFGE pulsotype F by Etest; type: functional; procedure, shortened: as §1
# [43] = system: Klebsiella pneumoniae; assay: Antimicrobial activity against SHV-5 producing Klebsiella pneumoniae transconjugants/transformants with PFGE pulsotype D by Etest in presence of clavulanic acid; type: functional; procedure, shortened: as §1
# [44] = system: Klebsiella pneumoniae; assay: Antimicrobial activity against CTX-M-2 and TEM-1 producing Klebsiella pneumoniae transconjugants/transformants with PFGE pulsotype H by Etest; type: functional; procedure, shortened: as §1
smiles,measurement,setting,value
CC(C)(O/N=C(\C(=O)N[C@@H]1C(=O)N2C(C(=O)[O-])=C(C[n+]3ccccc3)CS[C@H]12)c1csc(N)n1)C(=O)O [CEFTAZIDIME],MIC,[1],0.38 µg/mL
same,MIC,[2],6 µg/mL
same,MIC,[3],0.5 µg/mL
same,MIC,[4],1 µg/mL
same,MIC,[5],0.38 µg/mL
same,MIC,[6],4 µg/mL
same,MIC,[7],0.5 µg/mL
same,MIC,[8],0.25 µg/mL
same,MIC,[9],0.25 µg/mL
same,MIC,[10],1.5 µg/mL
same,MIC,[11],12 µg/mL
same,MIC,[12],0.19 µg/mL
same,MIC,[13],6 µg/mL
same,MIC,[14],> 256 µg/mL
same,MIC,[15],0.19 µg/mL
same,MIC,[16],0.75 µg/mL
same,MIC,[17],256 µg/mL
same,MIC,[18],256 µg/mL
same,MIC,[19],8 µg/mL
same,MIC,[20],0.19 µg/mL
same,MIC,[21],12 µg/mL
same,MIC,[22],0.38 µg/mL
same,MIC,[23],12 µg/mL
same,MIC,[24],0.38 µg/mL
same,MIC,[25],0.75 µg/mL
same,MIC,[26],8 µg/mL
same,MIC,[27],4 µg/mL
same,MIC,[28],4 µg/mL
same,MIC,[29],8 µg/mL
same,MIC,[30],0.75 µg/mL
same,MIC,[31],24 µg/mL
same,MIC,[32],0.19 µg/mL
same,MIC,[33],8 µg/mL
same,MIC,[34],6 µg/mL
same,MIC,[35],0.38 µg/mL
same,MIC,[36],0.38 µg/mL
same,MIC,[37],0.25 µg/mL
same,MIC,[38],8 µg/mL
same,MIC,[39],> 4 µg/mL
same,MIC,[40],8 µg/mL
same,MIC,[41],8 µg/mL
same,MIC,[42],16 µg/mL
same,MIC,[43],0.19 µg/mL
same,MIC,[44],8 µg/mL
